Test results as given in ChEMBL document CHEMBL3351249, “Potent cholesteryl ester transfer protein inhibitors of reduced lipophilicity: 1,1'-spiro-substituted hexahydrofuroquinoline derivatives” (J Med Chem, 2014).

Assays:
Plasma [1] = assay: Plasma concentration in hemizygous human CETP transgenic mouse at 1 mg/kg, po dosed for 5 consecutive days measured on day 5 and day 7 post dose; format: ADME, organism-based; set-up: dose 1 mg/kg, route oral; settings: in vivo
[2] = Volume of distribution at steady state in C57BL/6J mouse at 1 umol/kg, iv; format: ADME, organism-based; settings: in vivo, read-out: Vdss
Cynomolgus monkey [3] = assay: Effect on left ventricular pressure in cynomolgus monkey up to 100 mg/kg by telemetry; format: ADME, organism-based, Macaca fascicularis, Heart left ventricle; set-up: dose 100 mg/kg; settings: in vivo
Outline: (§1)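 Acute telemetry study in conscious cynomolgus monkeys at doses up to 100 mg/kg. Blood pressure, left ventricular pressure, contractility, heart rate and ECG (PR, QRS, QT) recorded. Exposure followed as Cmax and MRT.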

Cynomolgus monkey [4] = assay: Effect on myocardial contractility in cynomolgus monkey up to 100 mg/kg by telemetry; format: ADME, organism-based, Macaca fascicularis, Myocardium; set-up: dose 100 mg/kg; settings: in vivo; outline: as §1
Cynomolgus monkey [5] = assay: Effect on electrocardiogram parameters in cynomolgus monkey assessed as changes in PR-interval up to 100 mg/kg by telemetry; format: ADME, organism-based, Macaca fascicularis; set-up: dose 100 mg/kg; settings: in vivo; outline: as §1
[6] = Drug concentration in muscle of hemizygous human CETP transgenic mouse at 3 mg/kg, po dosed for 5 consecutive days measured on day 21 after cessation of drug treatment; format: ADME, organism-based, Muscle tissue; set-up: dose 3 mg/kg, route oral; settings: read-out: Drug uptake
Outline: (§2)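 Male hCETP transgenic mice given oral doses for 5 days in 0.5% hydroxyethylcellulose. Tissues and plasma collected at day 3 and day 21 after the last dose. Fat diluted 6:1 with acetonitrile and homogenized. Analysis by LC/MS/MS on a C18 column with QCs at 4.0−1000 nM, accepted within 30% of target.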

[7] = Drug concentration in adipose fat tissue of hemizygous human CETP transgenic mouse at 3 mg/kg, po dosed for 5 consecutive days measured on day 3 after cessation of drug treatment; format: ADME, organism-based; set-up: dose 3 mg/kg, route oral; settings: in vivo; outline: as §2
Mus musculus [8] = assay: Increase in HDL-cholesterol in hemizygous human CETP transgenic mouse at 1 mg/kg, po dosed for 5 consecutive days; format: functional
Outline: (§3)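 Male hemizygous hCETP or hCETP/hApoB100 transgenic mice, 26−30 weeks, chow-fed. Compound suspended in 0.5% aqueous hydroxyethylcellulose, oral gavage each morning for 5 or 14 days. EDTA blood taken 7 h post-dose (fed for 5-day, after 4 h fast for 14-day) from vena facialis under isoflurane. HDL/LDL cholesterol measured on Cobas Integra 400 Plus. Mean ± SEM, one-way ANOVA with Bonferroni.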

Mus musculus [9] = assay: Increase in HDL-cholesterol in hemizygous human CETP transgenic mouse dosed for 5 consecutive days via oral gavage; format: functional, organism-based; outline: as §3
Mus musculus [10] = assay: Increase in HDL-cholesterol in hemizygous human CETP transgenic mouse at 3 mg/kg, po dosed for 5 consecutive days; format: functional; outline: as §3
Mus musculus [11] = assay: Reduction in plasma LDL-cholesterol in human CETP/human ApoB-100 transgenic mouse at 1 mg/kg, po dosed for 14 consecutive days; format: functional; outline: as §3
Mus musculus [12] = assay: Reduction in plasma LDL-cholesterol in human CETP/human ApoB-100 transgenic mouse at 10 mg/kg, po dosed for 14 consecutive days; format: functional
Outline: (§4)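 Hemizygous male human CETP/human apoB100 transgenic mice (B6.SJL-Tg(APOA-CETP)1Dsg Tg(APOB)1102Sgy N10), aged 26–30 weeks and chow-fed, received oral gavage each morning for 14 consecutive days. Compound was suspended in 0.5% aqueous hydroxyethylcellulose. EDTA blood was taken from the facial vein under isoflurane 7 h post-dose after a 4 h fast. Plasma LDL-cholesterol fraction was measured on an automated analyzer. Data are mean ± SEM.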

Plasma [13] = assay: Plasma concentration in hemizygous human CETP transgenic mouse at 3 mg/kg, po dosed for 5 consecutive days measured on day 5 and day 7 post dose; format: ADME, organism-based; set-up: dose 3 mg/kg, route oral; settings: in vivo
Mus musculus [14] = assay: Increase in HDL-cholesterol in human CETP/human ApoB-100 transgenic mouse at 10 mg/kg, po dosed for 14 consecutive days; format: functional; outline: as §3
Plasma [15] = assay: Plasma concentration in hemizygous human CETP transgenic mouse at 10 mg/kg, po dosed for 5 consecutive days measured on day 5 and day 7 post dose; format: ADME, organism-based; set-up: dose 10 mg/kg, route oral; settings: in vivo
Mus musculus [16] = assay: Increase in HDL-cholesterol in human CETP/human ApoB-100 transgenic mouse at 3 mg/kg, po dosed for 14 consecutive days; format: functional; outline: as §3
Cynomolgus monkey [17] = assay: Effect on blood pressure in cynomolgus monkey up to 100 mg/kg by telemetry; format: ADME, organism-based, Macaca fascicularis; set-up: dose 100 mg/kg; settings: in vivo; outline: as §1
[18] = Clearance in C57BL/6J mouse at 1 umol/kg, iv; format: ADME, organism-based; settings: in vivo
Plasma [19] = assay: Drug concentration in plasma of hemizygous human CETP transgenic mouse at 3 mg/kg, po dosed for 5 consecutive days measured on day 3 after cessation of drug treatment; format: ADME, organism-based; set-up: dose 3 mg/kg, route oral; settings: in vivo; outline: as §2
[20] = AUC (0 to 24 hrs) in C57BL/6J mouse at 10 umol/kg, po; format: ADME, organism-based; set-up: time < 24 hr, dose 10 umol/kg, route oral; settings: plasma
[21] = target: T1, Cholesteryl ester transfer protein (Homo sapiens, UniProt P11597); assay: Inhibition of human recombinant CETP in presence of 88% human plasma by fluorescence transfer assay
T1 sequence (P11597 whole entry): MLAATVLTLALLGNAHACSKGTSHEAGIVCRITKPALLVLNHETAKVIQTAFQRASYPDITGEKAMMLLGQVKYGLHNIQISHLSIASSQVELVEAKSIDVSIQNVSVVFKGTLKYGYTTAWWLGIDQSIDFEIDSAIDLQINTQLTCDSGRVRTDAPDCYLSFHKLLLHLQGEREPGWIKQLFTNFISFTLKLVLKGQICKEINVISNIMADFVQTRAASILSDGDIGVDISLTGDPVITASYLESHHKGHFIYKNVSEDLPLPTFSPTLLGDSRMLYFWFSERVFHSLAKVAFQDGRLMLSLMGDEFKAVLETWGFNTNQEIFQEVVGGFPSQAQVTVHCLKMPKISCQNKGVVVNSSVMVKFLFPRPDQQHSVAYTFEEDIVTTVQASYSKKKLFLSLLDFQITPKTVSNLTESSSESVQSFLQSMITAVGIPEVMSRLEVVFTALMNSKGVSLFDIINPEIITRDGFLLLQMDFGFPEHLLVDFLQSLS
Outline: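 Fluorescent neutral-lipid transfer from donor to acceptor particles by human recombinant CETP, with the test compound added in DMSO. Incubation 3 h at 37 °C. CE transfer is read as the fluorescence change at 485/535 nm. IC50 comes from a four-parameter logistic fit with variable slope. For this line the reaction contains 88% human plasma.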

Mus musculus [22] = assay: Reduction in plasma LDL-cholesterol in human CETP/human ApoB-100 transgenic mouse at 3 mg/kg, po dosed for 14 consecutive days; format: functional; outline: as §4
Mus musculus [23] = assay: Increase in HDL-cholesterol in human CETP/human ApoB-100 transgenic mouse at 1 mg/kg, po dosed for 14 consecutive days; format: functional; outline: as §3
Kidney = assay: Drug concentration in kidney of hemizygous human CETP transgenic mouse at 3 mg/kg, po dosed for 5 consecutive days measured on day 3 after cessation of drug treatment; format: ADME, organism-based; set-up: dose 3 mg/kg, route oral; settings: in vivo; outline: as §2
[24] = Mean residence time in C57BL/6J mouse at 1 umol/kg, iv; format: ADME, organism-based; settings: in vivo
[25] = Drug concentration in kidney of hemizygous human CETP transgenic mouse at 3 mg/kg, po dosed for 5 consecutive days measured on day 21 after cessation of drug treatment; format: ADME, organism-based; set-up: dose 3 mg/kg, route oral; settings: read-out: Drug uptake; outline: as §2
[26] = Drug concentration in testes of hemizygous human CETP transgenic mouse at 3 mg/kg, po dosed for 5 consecutive days measured on day 21 after cessation of drug treatment; format: ADME, organism-based, Testis; set-up: dose 3 mg/kg, route oral; settings: male, read-out: Drug uptake; outline: as §2
NCI-H295R = assay: Effect on aldosterone secretion in human NCI-H295R cells up to 10 uM; format: ADME, cell-based
Cynomolgus monkey [27] = assay: Effect on electrocardiogram parameters in cynomolgus monkey assessed as changes in QRS-complex up to 100 mg/kg by telemetry; format: ADME, organism-based, Macaca fascicularis; set-up: dose 100 mg/kg; settings: in vivo; outline: as §1
[28] = Cmax in cynomolgus monkey up to 100 mg/kg; format: ADME, organism-based, Macaca fascicularis; set-up: dose 100 mg/kg; settings: in vivo; outline: as §1
Mus musculus [29] = assay: Inhibition of plasma CETP activity in hemizygous human CETP transgenic mouse dosed for 5 or 14 consecutive days via oral gavage; format: functional, organism-based
Mus musculus [30] = assay: Reduction in LDL-cholesterol in hemizygous human CETP/human apoB100 transgenic mouse dosed for 14 consecutive days via oral gavage
Cynomolgus monkey [31] = assay: Effect on electrocardiogram parameters in cynomolgus monkey assessed as changes in QT-interval up to 100 mg/kg by telemetry; format: ADME, organism-based, Macaca fascicularis; set-up: dose 100 mg/kg; settings: in vivo; outline: as §1
[32] = Mean residence time in cynomolgus monkey up to 100 mg/kg; format: ADME, organism-based, Macaca fascicularis; set-up: dose 100 mg/kg; settings: in vivo; outline: as §1
[33] = Drug concentration in testes of hemizygous human CETP transgenic mouse at 3 mg/kg, po dosed for 5 consecutive days measured on day 3 after cessation of drug treatment; format: ADME, organism-based, Testis; set-up: dose 3 mg/kg, route oral; settings: in vivo; outline: as §2
Muscle tissue = assay: Drug concentration in muscle of hemizygous human CETP transgenic mouse at 3 mg/kg, po dosed for 5 consecutive days measured on day 3 after cessation of drug treatment; format: ADME, organism-based; set-up: dose 3 mg/kg, route oral; settings: in vivo; outline: as §2
Liver = assay: Drug concentration in liver of hemizygous human CETP transgenic mouse at 3 mg/kg, po dosed for 5 consecutive days measured on day 3 after cessation of drug treatment; format: ADME, organism-based; set-up: dose 3 mg/kg, route oral; settings: in vivo; outline: as §2
Mus musculus [34] = assay: Increase in HDL-cholesterol in hemizygous human CETP transgenic mouse dosed for 14 consecutive days via oral gavage; format: functional, organism-based; outline: as §3
Cynomolgus monkey [35] = assay: Effect on heart rate in cynomolgus monkey up to 100 mg/kg by telemetry; format: ADME, organism-based, Macaca fascicularis; set-up: dose 100 mg/kg; settings: in vivo; outline: as §1
[36] = Drug concentration in plasma of hemizygous human CETP transgenic mouse at 3 mg/kg, po dosed for 5 consecutive days measured on day 21 after cessation of drug treatment; format: ADME, organism-based; set-up: dose 3 mg/kg, route oral; outline: as §2
[37] = Drug concentration in adipose fat tissue of hemizygous human CETP transgenic mouse at 3 mg/kg, po dosed for 5 consecutive days measured on day 21 after cessation of drug treatment; format: ADME, organism-based; set-up: dose 3 mg/kg, route oral; settings: read-out: Drug uptake; outline: as §2
Mus musculus [38] = assay: Increase in HDL-cholesterol in hemizygous human CETP transgenic mouse at 10 mg/kg, po dosed for 5 consecutive days; format: functional; outline: as §3
[39] = Drug concentration in liver of hemizygous human CETP transgenic mouse at 3 mg/kg, po dosed for 5 consecutive days measured on day 21 after cessation of drug treatment; format: ADME, organism-based; set-up: dose 3 mg/kg, route oral; settings: read-out: Drug uptake; outline: as §2

concentration (Plasma [1]): 96 nM
Vd [2]: 5.9 L/kg
concentration at 21 days after cessation of treatment [6]: < 30 nM
Drug uptake [7]: Active
concentration (Plasma [13]): 206 nM
concentration (Plasma [15]): 671 nM
clearance [18]: 16 mL/min/kg
Drug uptake (Plasma [19]): Active
AUC(0-t) at 24 h [20]: 4.9 µM·h
IC50 [21]: 151 nM
Drug uptake (Kidney): Active
MRT [24]: 6.1 h
concentration at 21 days after cessation of treatment [25]: < 30 nM
concentration at 21 days after cessation of treatment [26]: < 30 nM
Cmax [28]: > 10000 nM
MRT [32]: > 20 h
Drug uptake [33]: Active
Drug uptake (Muscle tissue): Active
Drug uptake (Liver): Active
concentration at 21 days after cessation of treatment [36]: < 30 nM
concentration at 21 days after cessation of treatment [37]: < 30 nM
concentration at 21 days after cessation of treatment [39]: < 30 nM
Structure (SMILES): CC(C)c1nc2c(c3c1[C@@H](c1ccc(C(F)(F)F)cc1)OC31CCOCC1)[C@@H](O)CC(C)(C)C2
Activity (Cynomolgus monkey [3]): Non-toxic
Activity (Cynomolgus monkey [4]): Non-toxic
Activity (Cynomolgus monkey [5]): Non-toxic
Activity (Mus musculus [8]): 55.6%
Activity (Mus musculus [9]): Dose-dependent effect
Activity (Mus musculus [10]): 74.4%
inhibition in vivo at 1 mg/kg (Mus musculus [11]): 26.2%
inhibition in vivo at 10 mg/kg (Mus musculus [12]): 60%
Activity (Mus musculus [14]): 37.2%
Activity (Mus musculus [16]): 32.3%
Activity (Cynomolgus monkey [17]): Non-toxic
inhibition in vivo at 3 mg/kg (Mus musculus [22]): 49%
Activity (Mus musculus [23]): 23.5%
Activity (NCI-H295R): Non-toxic
Activity (Cynomolgus monkey [27]): Non-toxic
inhibition (Mus musculus [29]): Dose-dependent effect
Activity (Mus musculus [30]): Dose-dependent effect
Activity (Cynomolgus monkey [31]): Non-toxic
Activity (Mus musculus [34]): Dose-dependent effect
Activity (Cynomolgus monkey [35]): Non-toxic
Activity (Mus musculus [38]): 37.4%
